From ChEMBL document CHEMBL1949520, “Synthesis of terphenyl benzimidazoles as tubulin polymerization inhibitors” (2012) come the findings set out here.

Active and inactive are the calls of the source. The calls are words filed in the database; no cut-off is given here.

In general, GI50 refers to the concentration at which growth is held to half of that of the control. Read a low GI50 as greater sensitivity of the cells. One may read the inhibition as how much of the control response was suppressed. A higher inhibition goes with a response far below the control.

Experiment [1] has as its system A549. The experiment in a line: Growth inhibition of human A549 cells by SRB assay. It counts as functional.
Experiment [2] in a line: Growth inhibition of human Gurav cells by SRB assay. It counts as functional.
In another experiment the test system is HOP-62. Put plainly: Growth inhibition of human HOP62 cells by SRB assay. It is filed as functional.
The next experiment relates to MCF7. Put plainly: Growth inhibition of human MCF7 cells by SRB assay. It is filed as functional. In general terms: The SRB assay estimates cell density from bound dye.
The next experiment relates to ZR-75-1. Put plainly: Growth inhibition of human ZR-75-1 cells by SRB assay. It counts as functional.
For another experiment, the system named is A2780. The experiment in a line: Growth inhibition of human A2780 cells by SRB assay. It is filed as functional.
Experiment [3] in a line: Growth inhibition of human DWD cells by SRB assay. It counts as functional.
In a further experiment the test system is KB. The experiment in a line: Growth inhibition of human KB cells by SRB assay. It is filed as functional.
Another experiment deals with COLO 205. Put plainly: Growth inhibition of human COLO205 cells by SRB assay. It counts as functional.
A further experiment has as its system PC-3. Put plainly: Growth inhibition of human PC3 cells by SRB assay. It is filed as functional.
The subject of the next experiment is SiHa. Put plainly: Growth inhibition of human SiHa cells by SRB assay. It counts as functional.
The subject of experiment [4] is A549. Put plainly: Cell cycle arrest in human A549 cells assessed as accumulation at G2/M phase at 5 uM after 48 hrs by propidium iodide staining-based flow cytometric analysis. It is filed as functional. The method in brief:
(§1)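 A549 cells treated 48 h (5 μM test agents; 1 μM standard), trypsin-EDTA harvest, PBS wash, fixed in ice-cold 70% ethanol at 4 °C for 30 min, then stained 30 min at room temperature in the dark with propidium iodide/trisodium citrate/Triton X-100 solution. DNA content by flow cytometry; G2/M fraction compared with untreated control.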
In general terms: A flow cytometer gives signals particle by particle.

The next experiment is filed under the species Bos taurus. The experiment in a line: Inhibition of bovine tubulin polymerization after 1 hr at 1 min interval by fluorescence assay. In a few lines: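 Bovine brain tubulin, 2 mg/mL, in PEM buffer (80 mM PIPES, 0.5 mM EGTA, 2 mM MgCl2, pH 6.9) with fluorescent reporter, compounds at 3 μM, 37 °C. Reaction started by adding 1 mM GTP. Polymerization followed as fluorescence gain (ex 360/em 420 nm), read every 1 min for 1 h. Nocodazole as positive control.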

Experiment [5] concerns A549. Put plainly: Inhibition of alpha-tubulin in human A549 cells assessed as ratio of free to polymerized tubulin at 5 uM after 24 hrs by densitometric analysis relative to control. It counts as cell-based. The method in brief:
(§2)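 A549 cells exposed 24 h (5 μM test agents; 1 μM nocodazole or taxol). Spun 15000g, 30 min, 22 °C to give soluble and polymerized fractions. α-Tubulin Western blot; band densitometry as soluble/polymerized ratio.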

For experiment [6], the system named is A549. The experiment in a line: Inhibition of alpha-tubulin in human A549 cells assessed as ratio of free to polymerized tubulin at 1 uM after 24 hrs by densitometric analysis relative to control. It counts as cell-based. In a few lines: as §2
Experiment [7] relates to A549. Put plainly: Cell cycle arrest in human A549 cells assessed as accumulation at G2/M phase at 1 uM after 48 hrs by propidium iodide staining-based flow cytometric analysis relative to control. It is filed as functional. The method in brief:
as §1

As to `COc1cc(-c2ccc(-c3ccc(-c4nc5c(O)cccc5[nH]4)cc3)cc2)cc(OC)c1OC`, the GI50 is under 100 nM in the experiment with A549 [1]; 170 nM in [2]; 190 nM in the experiment with HOP-62; under 100 nM in the experiment on MCF7; 190 nM in the experiment with ZR-75-1; 170 nM in the experiment on A2780. Further, the GI50 in experiment [3] amounted to 190 nM; with KB, 2110 nM; in the experiment with COLO 205, 190 nM; with PC-3, 170 nM; in the experiment with SiHa, 170 nM. Further, in the experiment with A549 [4], the result was Active. In the experiment filed under Bos taurus, this molecule had an inhibition of 98.3%. Further, the fold change (FC) in the experiment on A549 [5] came to 1.4.

Turning to `Oc1ccc(-c2ccc(-c3ccc(-c4nc5c(O)cccc5[nH]4)cc3)cc2)cc1`, the GI50 in the experiment with A549 [1] is 170 nM; in [2], 190 nM; in the experiment with HOP-62 it was 2410 nM; with MCF7, 190 nM; in the experiment with ZR-75-1 it was 2650 nM; with A2780, 2920 nM. For the same molecule, the GI50 came out at 2700 nM in experiment [3]; 3190 nM in the experiment on KB; 2600 nM with COLO 205; 190 nM in the experiment on PC-3; 2410 nM in the experiment on SiHa. Moreover, in the experiment with A549 [4], the outcome was Active. In addition, the inhibition in the experiment listed under Bos taurus came to 36.3%. Moreover, the fold change (FC) in the experiment on A549 [5] amounted to 1.1.

Take `COc1cc(-c2ccc(-c3ccc(-c4nc5cc(C)ccc5[nH]4)cc3)cc2)cc(OC)c1OC`: the GI50 in the experiment with A549 [1] was under 100 nM; in experiment [2], 170 nM; with HOP-62, 2370 nM; in the experiment with MCF7, 170 nM; in the experiment on ZR-75-1, 190 nM; in the experiment with A2780, 190 nM. Further, the GI50 in experiment [3] turned out to be 170 nM; with KB it was 2110 nM; with COLO 205, 190 nM; in the experiment with PC-3, 180 nM; in the experiment on SiHa, 170 nM. Besides, the result in the experiment with A549 [4] was Active. The molecule further returned an inhibition in the experiment listed under Bos taurus of 48.8%. In addition, the fold change (FC) in the experiment on A549 [5] stood at 1.3.

As for `CC(=O)O[C@H]1C(=O)[C@@]2(C)[C@H]([C@H](OC(=O)c3ccccc3)[C@]3(O)C[C@H](OC(=O)[C@H](O)[C@@H](NC(=O)c4ccccc4)c4ccccc4)C(C)=C1C3(C)C)[C@]1(OC(C)=O)CO[C@@H]1C[C@@H]2O`, the fold change (FC) with A549 [6] was determined as 0.5.

Consider `COC(=O)Nc1nc2cc(C(=O)c3cccs3)ccc2[nH]1`, for which the result in the experiment with A549 [7] was Active. In the experiment listed under Bos taurus, this molecule came in with an inhibition of 58.9%. Also, the fold change (FC) in the experiment with A549 [6] amounted to 1.5.

With `FC(F)(F)c1ccc(-c2ccc(-c3ccc(-c4nc5ccccc5[nH]4)cc3)cc2)cc1`, the GI50 is 36600 nM with A549 [1]; 39100 nM in experiment [2]; 100000 nM in the experiment with HOP-62; 41400 nM in the experiment on MCF7; 48300 nM in the experiment with ZR-75-1; 100000 nM with A2780. The 50% growth inhibitory concentration (GI50) is 100000 nM in experiment [3]; 47200 nM in the experiment with KB; 33900 nM in the experiment on COLO 205; 45200 nM with PC-3; 100000 nM in the experiment with SiHa.
